# Compound activity as filed in PubChem BioAssay.
# Shown are actives, neighbours in structure and some others; about 3.1% of the full set was active somewhere.
# KCNK9 block: KCNK9 potassium channel inhibitors, primary screen, HEK293 cells, thallium flux | Potassium channel subfamily K member 9 (Homo sapiens), Q9NPC2 | FluxOR thallium flux fluorescence; active compounds read low | B-score at 10 µM | 310,000 tested, 1.2% active;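 active = ratio B-score over 3 SD below the library mean, with starting fluorescence within 5 SD of its mean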;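 note: negative B-score means less thallium flux so channel inhibition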
# KCNK3 block: human KCNK3 channel inhibitors, primary screen, CHO cells, FluxOR thallium flux, B-score; B-score at 10 µM; 340,000 tested, 0.84% active; AID 602410, 2012; FluxOR fluorescence; active compounds read low; Potassium channel subfamily K member 3 (Homo sapiens), O14649;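 active = B-score under library mean minus 4 SD, starting fluorescence ratio at most library mean plus 5 SD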;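 note: more negative B-score means stronger inhibition of thallium flux through KCNK3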
# Target sequence (O14649 whole entry, looked up): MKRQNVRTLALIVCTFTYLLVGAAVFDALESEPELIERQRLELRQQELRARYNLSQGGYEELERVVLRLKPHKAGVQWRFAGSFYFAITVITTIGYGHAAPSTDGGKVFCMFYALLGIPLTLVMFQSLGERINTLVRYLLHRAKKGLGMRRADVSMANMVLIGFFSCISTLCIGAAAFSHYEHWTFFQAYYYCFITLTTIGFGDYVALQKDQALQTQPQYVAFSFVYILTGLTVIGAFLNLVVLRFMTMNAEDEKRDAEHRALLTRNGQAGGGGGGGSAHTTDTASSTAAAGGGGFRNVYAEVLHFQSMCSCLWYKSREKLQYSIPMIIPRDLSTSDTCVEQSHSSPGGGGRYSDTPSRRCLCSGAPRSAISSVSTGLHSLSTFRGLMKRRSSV
# hERG protect: hERG rescue from dofetilide block, primary screen, cell-based, CHO-hERG, FluxOR thallium flux, dofetilide IC70 | dofetilide IC70 present | activation (rescue from dofetilide block), less the hit threshold, % at 10 µM | 310,000 tested, 0.51% active | AID 1511, 2009;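 active = activation above the mean of controls blocked by dofetilide plus 5 SD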;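 note: thallium influx through hERG after potassium depolarization seen as dye fluorescence rise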
# KCNQ1 act: potentiators or activators of KCNQ1 channel, primary screen, cell-based, thallium flux, high-throughput; Potassium voltage-gated channel subfamily KQT member 1 (Homo sapiens), P51787; CHO-K1 KCNQ1, thallium flux FluxOR fluorescence; active compounds read high; AID 2648, 2010; 310,000 tested, 0.35% active; B-score at 10 µM;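 active = fluorescence ratio B-score, a plate-corrected score, at least three library SD, with initial intensity B-score within 5 SD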
#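 assay system = KCNQ1-transfected CHO-K1 cells | medium = assay buffer with matched DMSO | probe or stimulus = depolarizing K+/Tl+ stimulus, K2SO4 and Tl2SO4 each 12.5 mM in 5x stock | dosing = single dose | incubation = dye 90 min, compound 20 min, room temperature | detection = kinetic FluxOR fluorescence, 10 s baseline plus 110 s post-stimulus | evaluation = ratio B score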
# KCNQ1 inh: inhibitors of human KCNQ1 channel, primary screen, cell-based, thallium flux, high-throughput. Potassium voltage-gated channel subfamily KQT member 1 (Homo sapiens), P51787. CHO-K1 KCNQ1, FluxOR thallium flux fluorescence; active compounds read high. B-score at 10 µM. 310,000 tested, 1.3% active. AID 2642, 2010;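 active = compounds whose thallium flux B-score, printed positive for inhibition, exceeds three library SD while starting fluorescence stays within three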;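 note: channel opened by potassium depolarization with thallium stimulus after 20 min compound exposure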
# Active calls of the source: *; i = inactive; · = not tested or not shown.
SMILES,KCNK9 block,KCNK3 block,hERG protect,KCNQ1 act,KCNQ1 inh
CN1CC=C2C(C#N)=C(N)C(C#N)(C#N)C(c3cccc(Cl)c3Cl)C2C1 (stereo unspecified),i,i,-19,i,6*
O=C(NCCc1cn2ccccc2n1)c1ccccc1F,i,i,-3,i,i
COc1ccc(OC)c(Nc2ncnc3sccc23)c1,i,i,-4,i,i
Cc1cc(/C=C(\C#N)C(=O)NC2CCCCCC2)c(C)[nH]1,i,i,-4,i,i
N#Cc1c(-c2ccccc2Cl)cc(-c2ccccc2)nc1Br,i,i,-16,i,9*
Cc1ccc(CSCCNC(=O)CN2C(=O)c3ccccc3S2(=O)=O)cc1,i,i,4.9*,i,i
CCOC(=O)c1ccccc1OC(=O)CS(=O)c1ccccc1[N+](=O)[O-] (stereo unspecified),i,i,-8,i,6*
Cc1ccc(F)c(NC(=O)c2c(-c3ccccc3)noc2C)c1,i,i,-8,i,i
O=C(NC12CC3CC(CC(C3)C1)C2)c1cc([N+](=O)[O-])ccc1N1CCOCC1,i,i,-12,i,7*
Cc1cccc(C(=O)NCC(=O)N2CCOCC2)c1,i,i,-12,i,i
CN(C)CCNC(=O)NC(=O)c1ccc(Cl)cc1,i,i,-8,i,i
O=C(CCC(=O)Nc1ccc(Cl)cc1)N/N=C/c1ccc2c(c1)OCO2,i,i,-5,i,6*
CCC(C)N1CCN(C(=O)c2cc(OC)cc(OC)c2)CC1 (stereo unspecified),i,i,5.2*,i,i
CCC1=NN(C(=O)COc2ccccc2)C(O)(c2ccncc2)C1 (stereo unspecified),i,i,-1,i,i
CN(C(=O)c1cccc(NC(=O)Cc2ccc(NC(=O)C3CCN(C(=O)C4CCC4)CC3)cc2)c1)C1CCCC1,·,i,·,·,·
O=C(CCN1c2ccccc2Sc2ccccc21)Oc1ccccc1,i,i,-10,i,i
CSc1cccc(NC(N)=O)c1,i,i,-10,i,i
Fc1cccc2sc(Nc3nc4c(F)cccc4s3)nc12,i,i,13*,i,i
Cc1ccc(NC(=O)CSc2nc3[nH]ncc3c(=O)[nH]2)cc1Cl,i,i,-13,i,i
COc1ccc(C=CC(=O)c2ccc(OC)c(OC)c2O)cc1OC,·,i,·,·,·
O=C(CCCn1c(=O)oc2ccccc21)N1CCN(c2ccc(F)cc2)CC1,i,i,-11,i,i
Nc1ccc(C(=O)N2CCN(S(=O)(=O)/C=C/c3ccccc3)CC2)cc1[N+](=O)[O-],i,i,-10,i,i
CCCCCc1ccc(C(=O)CCCC)c(=S)[nH]1,i,i,35*,17*,i
COCCNC(=O)c1ccccc1NC(=O)c1ccc(Cl)c(S(=O)(=O)Nc2ccc(C)cc2C)c1,i,i,-8,i,i
CCN(CC)S(=O)(=O)c1ccc(C(=O)N2CCN(CCN3C(=O)c4cccc5cccc(c45)C3=O)CC2)cc1,i,·,0,i,i
SMILES,KCNK9 block,KCNK3 block,hERG protect,KCNQ1 act,KCNQ1 inh
COc1ccc(-n2c(=S)[nH]c3ccccc32)cc1,i,i,-12,i,i
CCCn1c(C(C)Nc2nc(-c3cc(Cl)c(N)c(Cl)c3)cs2)nc2cc(Cl)c(N3CCCCC3)cc21 (stereo unspecified),i,i,-6,i,i
COc1cccc(NC(=O)COC(=O)c2c(C)nn(-c3ccccc3)c2C)c1,·,i,·,·,·
CCOC(=O)C1CCN(Cc2ccc(OC)c(C)c2OC)CC1,i,i,-5,i,i
O=C(Nc1nc(=S)ss1)c1ccc(Cl)cc1Cl,i,i,41*,15*,i
COc1ccc(NC(=O)CN2C(=O)C(=O)N(C3CCCC3)C2=O)c(OC)c1,·,i,·,·,·
O=C(COC(=O)c1cccnc1Cl)Nc1ccc2c(c1)OCCO2,i,i,37*,i,i
O=C(Nc1cccc([N+](=O)[O-])c1)Nc1cccc([N+](=O)[O-])c1,i,i,-22,i,8*
COc1ccc(C2C(C(=O)c3cccs3)=C(O)C(=O)N2c2nnc(C)s2)cc1OC (stereo unspecified),i,i,-10,i,11*
COC(=O)CN1C(c2ccc(OC)cc2)=Nc2ccc(Cl)cc2C1c1ccccc1 (stereo unspecified),i,i,-10,i,i
O=C(O)c1ccc(Cl)cc1Nc1nc2cc(Cl)ccc2o1,i,i,5.6*,i,i
Cc1cc(=O)oc2cc3c(cc12)OCO3,i,i,-4,i,i
Cc1cc(C)n(-c2nc3sc4c(c3c(=O)[nH]2)CCCC4)n1,i,·,-5,13*,i
CSc1ccc(C(=O)C2CCCN(C(=O)CN3CCOC3=O)C2)cc1 (stereo unspecified),i,i,-4,i,i
O=C(Nc1cccc(NC(=O)c2cccs2)c1)c1ccc(F)cc1,-7.4*,i,-4,i,i
COc1ccc(-c2noc(C3CCCN(S(=O)(=O)c4ccc(C)c(Cl)c4)C3)n2)cc1OC (stereo unspecified),i,i,-15,i,i
Cc1cccc(N(CC(=O)NC2CCCC2)C(=O)c2csnn2)c1C,i,i,-3,8*,i
COc1ccc(C=C2c3ccccc3C(=O)c3ccccc32)c(OC)c1,-8.7*,i,-5,i,i
Cn1c(SCC(=O)N2CCOCC2)nc2cccnc21,i,i,4.8*,i,i
Clc1ccc(-c2c[n+](Cc3ccc(Cl)cc3Cl)c3n2CCCCC3)cc1,i,i,-20,i,7*
Cc1ccc(Nc2nnc(-c3ccc(N4CCOCC4)c([N+](=O)[O-])c3)c3ccccc23)cc1,i,i,-10,i,7*
CC(=O)N(CCC(Cc1ccccc1)c1ccc2c(c1)OCO2)Cc1ccc(Cl)cc1 (stereo unspecified),-7.3*,-8.9*,0,i,11*
O=C(NC(=S)NNC(=O)c1cccs1)c1ccccc1,i,i,-12,i,6*
Cc1noc(C)c1NC(=O)N(C)C[C@H]1Oc2c(NS(=O)(=O)c3cn(C)cn3)cccc2C(=O)N([C@H](C)CO)C[C@@H]1C,·,i,·,·,·
CCOc1cc(C(=O)NC)cc(OCC)c1OCC,i,i,9.7*,i,i
CCn1c2ccccc2c2cc(N=C3SC(CC(=O)Nc4ccccc4OC)C(=O)N3C)ccc21 (stereo unspecified),i,i,0,i,i
Oc1c(Cl)cc(Cl)cc1/C=N/c1nccs1,i,i,-6,9*,i
